Experimental data collected from several papers.
Protocols differ between the studies behind these lines.

SMILES | system | conditions | quantity | value
CC(C)(O)c1ccccc1-c1ccc2[nH]c(/C=C/c3ccc(C(F)(F)F)cc3)nc2c1 | male human, plasma | oral, 5 mg, single dose, fasted, healthy volunteers | MRT | 43.6 h
CC(C)(Nc1nc(-c2ccccn2)nc2ccccc12)c1ccccn1 | female BALB/c mouse, plasma | intravenous, 1 mg/kg, 4.98 min | concentration | 1460 ng/mL
c1cnc2ccc(Nc3nc(NC4CC4)c4nc[nH]c4n3)cc2c1 | human, plasma | oral, 50 mg/m², patients | MRT(0-t) | 6.4 h
CC(C)CN(C[C@@H](O)[C@H](Cc1ccccc1)NC(=O)O[C@H]1CO[C@H]2OCC[C@H]21)S(=O)(=O)c1ccc(N)cc1 | BALB/c mouse, plasma | intravenous, 25 mg/kg, 12 h | concentration | 31.4 ng/mL
CC(C)(C)c1ccc(O)c(CN(Cc2cc(C(C)(C)C)ccc2O)C2CCC(NC(N)=O)CC2)c1 (stereo not shown) | male C57BL/6 mouse, brain | intraperitoneal, 25 mg/kg, single dose | half-life | 10.1 h
CS(=O)(=O)CCC#N | human, plasma | oral, 300 mg, single dose, fasted | MRT | 30.5 h
O=C(O)C1CCN(c2ncc(-c3ccc4c(c3)OCCCO4)s2)CC1 | male Swiss mouse, plasma | oral, 30 mg/kg, 24 h, single dose | concentration | 1570 ng/mL
O=S(=O)(c1ccc(-c2ccc3nccc(Nc4ccncn4)c3c2)cc1)N1CCOCC1 | female BALB/c mouse, plasma | intraperitoneal, 10 mg/kg, 24 h | concentration | 0 ng/mL
CC(C)Oc1cccc(-c2cnc(N3CCC(C(N)=O)CC3)s2)c1 | male Swiss mouse, brain | oral, 30 mg/kg, 1 h, single dose | concentration | 207 ng/g
O=c1nc(N2CCN(CC3CCCCC3)CC2)sc2c([N+](=O)[O-])cc(C(F)(F)F)cc12 | CD-1 mouse, lung | oral, 100 mg/kg, 15 min | concentration | 431 ng/mL
